These results are taken from PMC8566757 (Food Chemistry: X, 2021).

Assay [1] deals with T1, xanthine oxidase (Bos taurus, UniProt P80457). Description: Uric acid formation catalyzed by XO. The format is biochemical. A digest of the protocol: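 Xanthine oxidase (Grade IV) was run in 40 mM sodium carbonate with 0.1 mM EDTA, pH 10.0, at 25 °C. Xanthine was 0–200 µM, and test compound came from a 10 mM DMSO stock. Start with 0.04 unit XO and record uric acid at 293 nm for 60 s. Rate came from the linear rise, against a DMSO control. IC50 was taken at 200 µM xanthine. Mode and kinetic parameters were fitted from ≥3 separate runs.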

Assay [2] can be described thus: Scavenging of DPPH radicals and initial scavenging rate. Particulars: for DPPH activity: 20 min, 25 °C, pH 5.5. In outline:
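DPPH (3 mM ethanolic stock) was mixed with 100 mM acetate buffer (pH 5.5) and ethanol. Test compound (10 mM DMSO stock) was added, with DMSO as control, and kept at 25 °C for 20 min. Absorbance was read at 517 nm (ε = 8.32 X 103). The initial rate came from the absorbance drop just after compound addition. Runs were done ≥3 times.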

Assay [3] has as its target T1, xanthine oxidase. The experiment in a line: O2- generation catalyzed by XO. It counts as biochemical.

Usually IC50 stands for the concentration that gives 50% inhibition. A high value points to weaker potency. As usually defined, the Ki is the equilibrium dissociation constant of an inhibitor or competing ligand from its target.

T1 sequence (P80457 whole entry): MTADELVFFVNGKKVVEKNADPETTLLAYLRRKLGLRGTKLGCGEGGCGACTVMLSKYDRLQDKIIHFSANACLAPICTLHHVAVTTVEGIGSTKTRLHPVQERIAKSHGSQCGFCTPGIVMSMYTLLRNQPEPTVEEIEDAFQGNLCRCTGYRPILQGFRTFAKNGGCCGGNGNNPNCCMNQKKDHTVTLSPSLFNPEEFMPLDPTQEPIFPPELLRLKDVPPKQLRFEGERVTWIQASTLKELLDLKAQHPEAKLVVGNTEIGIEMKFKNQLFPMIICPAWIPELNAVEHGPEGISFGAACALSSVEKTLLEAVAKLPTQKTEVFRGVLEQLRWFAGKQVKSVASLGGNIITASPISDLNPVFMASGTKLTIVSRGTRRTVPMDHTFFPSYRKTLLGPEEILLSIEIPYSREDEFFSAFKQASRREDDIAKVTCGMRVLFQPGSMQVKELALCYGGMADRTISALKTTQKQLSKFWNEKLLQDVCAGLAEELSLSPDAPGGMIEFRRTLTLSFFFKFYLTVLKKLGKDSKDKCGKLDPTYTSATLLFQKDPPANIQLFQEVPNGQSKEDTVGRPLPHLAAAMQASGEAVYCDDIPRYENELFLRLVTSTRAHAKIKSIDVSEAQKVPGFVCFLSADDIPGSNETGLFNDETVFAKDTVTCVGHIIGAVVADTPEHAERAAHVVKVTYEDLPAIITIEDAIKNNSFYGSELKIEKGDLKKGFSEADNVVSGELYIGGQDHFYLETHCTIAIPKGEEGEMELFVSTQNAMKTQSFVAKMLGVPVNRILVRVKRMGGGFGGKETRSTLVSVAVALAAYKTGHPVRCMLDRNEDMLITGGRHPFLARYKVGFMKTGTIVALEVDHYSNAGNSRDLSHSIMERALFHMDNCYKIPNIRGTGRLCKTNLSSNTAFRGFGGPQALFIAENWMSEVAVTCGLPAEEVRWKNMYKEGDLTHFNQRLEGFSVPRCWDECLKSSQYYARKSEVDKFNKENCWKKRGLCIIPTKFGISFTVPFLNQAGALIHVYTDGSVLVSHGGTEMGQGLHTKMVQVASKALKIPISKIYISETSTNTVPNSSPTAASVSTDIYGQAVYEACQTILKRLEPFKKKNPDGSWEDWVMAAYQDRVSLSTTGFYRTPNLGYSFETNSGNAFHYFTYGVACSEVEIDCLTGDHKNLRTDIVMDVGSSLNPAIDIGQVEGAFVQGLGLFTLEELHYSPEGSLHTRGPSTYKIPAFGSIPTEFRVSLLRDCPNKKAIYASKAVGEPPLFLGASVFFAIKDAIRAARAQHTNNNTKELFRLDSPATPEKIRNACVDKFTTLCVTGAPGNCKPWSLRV

Regarding `Oc1cc(O)cc(/C=C/c2ccc(O)c(O)c2)c1` [Piceatannol (6), Piceatannol], the IC50 in assay [1] worked out at 15 ± 5 µM; in assay [3], 4.5 ± 0.4 µM. In addition, the Ki was found to be 6.7 ± 1.6 µM in assay [1] and 2.2 ± 0.1 µM in assay [3]. Further, in assay [2], the DPPH activity is 2.45 ± 0.13 DPPH molecules / a molecule of stilbene compound. For the same compound, in assay [2] (after the addition of sample solution), the “Initial rate of DPPH scavenging” value turned out to be 3.75 µmol/L/s. Moreover, in assay [3] (mixed type kinetics, xanthine 0 – 200 µM, pH 10.0), the “K’i, inhibition of O2- generation using xanthine oxidase” value was found to be 21.1 ± 1.0 µM. Further, in assay [3] (xanthine 0 – 200 µM), the “Inhibition kinetics (mode) of O2- generation” value is recorded as “mixed type”.
The compound `COc1cc(/C=C/c2ccc(O)cc2)cc(OC)c1` [Pterostilbene (5), Pterostilbene] came in with an IC50 in assay [1] above 50 µM. In addition, the DPPH activity in assay [2] was 0.74 ± 0.10 DPPH molecules / a molecule of stilbene compound. In assay [3], this compound yielded an IC50 of 124 ± 16 µM and a Ki of 43 ± 5 µM.
In assay [1], `Oc1ccc(/C=C/c2cc(O)cc(O)c2)cc1` [Resveratrol (1), Resveratrol] gave an IC50 of 34 ± 4 µM and a Ki of 7.7 ± 0.7 µM. Further, the “Inhibition kinetics (mode) of uric acid formation” value in assay [1] (versus xanthine) is “competitive inhibition”. In assay [2], the DPPH activity is on record as 0.72 ± 0.27 DPPH molecules / a molecule of stilbene compound. For the same compound, in assay [3], inhibition was half-maximal at 21 ± 3 µM (IC50) and affinity was put at a Ki of 7.1 ± 1 µM.
For `OC[C@H]1O[C@@H](Oc2cc(O)cc(/C=C/c3ccc(O)cc3)c2)[C@H](O)[C@@H](O)[C@@H]1O` [Resveratrol-3-glucoside (2), Resveratrol-3-glucoside], the results for the IC50 in assay [1] and in assay [3] were above 50 µM and 49 ± 1 µM, respectively. Moreover, in assay [2], the DPPH activity was 0.59 ± 0.15 DPPH molecules / a molecule of stilbene compound. The compound also registered a Ki in assay [3] of 19 ± 2 µM.
